This is an account of results in ChEMBL document CHEMBL1142895, “Discovery of a new insecticide lead by optimizing a target-diverse scaffold: tetrazolinone derivatives” (2007).

Structures are written as SMILES. Calls of active or inactive are those of the source. No cut-off for these calls is given here.

Test [1] relates to Sorghum bicolor. The test is described as follows: Herbicidal activity against Sorghum bicolor at 450 g ai/ha in greenhouse in vivo test. It is filed as functional, organism-based.
The subject of test [2] is Cucumis sativus. The test can be described thus: Herbicidal activity against Cucumis sativus at 450 g ai/ha in greenhouse in vivo test. It is filed as functional, organism-based.
The subject of test [3] is Radish. The test can be described thus: Herbicidal activity against Raphanus sativus at 450 g ai/ha in greenhouse in vivo test. It is filed as functional, organism-based.
For test [4], the system named is Sorghum bicolor. The test is described as follows: Inhibition of stem growth of Sorghum bicolor at 100 mg/L. It is filed as functional. Put shortly:
(§1)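 Seeds of each species were grown in Petri dishes with 10 seeds per dish, at 28 °C, 70–80% RH, 16:8 h light:dark photoperiod and 3000 lx light for 5 days. Root and stem lengths were measured for the 10 seeds and averaged. Each test and its controls were run in three replicates, and the data were given probit analysis.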

Test [5] relates to Triticum aestivum. The test can be described thus: Inhibition of stem growth of Triticum aestivum at 100 mg/L. It is filed as functional. An outline of the steps:
as §1

Test [6] concerns Cucumis sativus. The test can be described thus: Inhibition of stem growth of Cucumis sativus at 100 mg/L. It is filed as functional. An outline of the steps:
as §1

Test [7] deals with Echinochloa crus-galli. The test is described as follows: Herbicidal activity against Echinochloa crus-galli at 450 g ai/ha in greenhouse in vivo test. It is filed as functional, organism-based.
Test [8] deals with Cucumis sativus. The test can be described thus: Inhibition of root growth of Cucumis sativus at 100 mg/L. It is filed as functional. Put shortly: as §1
The subject of test [9] is Brassica rapa subsp. oleifera. The test can be described thus: Inhibition of root growth of Brassica campestris at 100 mg/L. It is filed as functional. An outline of the steps:
as §1

For test [10], the system named is Brassica rapa subsp. oleifera. The test is described as follows: Herbicidal activity against Brassica campestris at 450 g ai/ha in greenhouse in vivo test. It is filed as functional, organism-based.
In test [11] the test system is Radish. The test can be described thus: Inhibition of stem growth of Raphanus sativus at 100 mg/L. It is filed as functional. An outline of the steps:
as §1

In test [12] the test system is Triticum aestivum. The test is described as follows: Herbicidal activity against Triticum aestivum at 450 g ai/ha in greenhouse in vivo test. It is filed as functional, organism-based.
The test system of test [13] is Tetranychus cinnabarinus. The test can be described thus: Insecticidal activity against Tetranychus cinnabarinus at 250 mg/L. It is filed as functional. An outline of the steps: (§2)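 Groups of 10 of each species were placed in glass Petri dishes and sprayed with test solution using a Potter sprayer. After air-drying, they were held under normal rearing conditions. Mortality at 72 h was taken from the number and size of live larvae relative to untreated controls.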

The subject of test [14] is Aphis. The test can be described thus: Insecticidal activity against Aphis medicagini at 250 mg/L. It is filed as functional. Put shortly: as §2
For test [15], the system named is Sorghum bicolor. The test can be described thus: Inhibition of root growth of Sorghum bicolor at 100 mg/L. It is filed as functional. An outline of the steps:
as §1

In test [16] the test system is Brassica rapa subsp. oleifera. The test is described as follows: Inhibition of stem growth of Brassica campestris at 100 mg/L. It is filed as functional. An outline of the steps: as §1
Test [17] concerns Triticum aestivum. The test is described as follows: Inhibition of root growth of Triticum aestivum at 100 mg/L. It is filed as functional. Put shortly:
as §1

The subject of test [18] is Echinochloa crus-galli. The test is described as follows: Inhibition of stem growth of Echinochloa crus-galli at 100 mg/L. It is filed as functional. Put shortly:
as §1

Test [19] has as its system Echinochloa crus-galli. The test is described as follows: Inhibition of root growth of Echinochloa crus-galli at 100 mg/L. It is filed as functional. An outline of the steps: as §1
Test [20] concerns Radish. The test can be described thus: Inhibition of root growth of Raphanus sativus at 100 mg/L. It is filed as functional. An outline of the steps:
as §1

By inhibition is commonly meant the drop in the measured response relative to a control, in per cent. Read a high inhibition as a response far below the control. On to `O=c1n(Cc2cccc(Cl)c2)nnn1-c1ccc(Cl)cc1`, for which the result in [1], in test [2], in test [3], in [7], in [10] and in test [12] was inactive. The inhibition at 100 µg/mL in test [4], in test [5], in [6], in test [8], in [9] and in test [11] was 0% in each case. Further, the inhibition at 100 µg/mL in test [15], in [16], in [17], in [18], in test [19] and in test [20] was 0% each time. Moreover, the Activity in test [13] and in test [14] was 0% throughout.
With `O=c1n(Cc2ccc(Br)cc2)nnn1-c1ccc(Cl)cc1`, the result in test [1], in test [2], in [3], in test [7], in [10] and in test [12] was inactive. The inhibition at 100 µg/mL came to 0% in test [4]; 30% in test [5]; 0% in test [6]; 0% in [8]; 0% in test [9]; 0% in test [11]. The inhibition at 100 µg/mL in test [15], in test [16], in test [17], in test [18], in test [19] and in test [20] was 0% in each case. Further, the figures for the Activity in [13] and in [14] were 0% and 13.3%, respectively.
With `O=c1c(Cn2nnn(-c3ccccc3Cl)c2=O)coc2ccccc12`, the outcome in test [1], in [2], in test [3], in [7], in test [10] and in test [12] was inactive. The inhibition at 100 µg/mL in test [4] is 30%; in [5], 30%; in test [6] it was 0%; in test [8], 0%; in [9] it was 50%; in [11], 30%. The inhibition at 100 µg/mL stood at 50% in test [15]; 30% in [16]; 0% in [17]; 0% in [18]; 0% in [19]; 50% in test [20]. Moreover, the Activity in test [13] is 2.9%; in test [14], 13.3%.
`CCCCCCCCSc1nnc(Cn2nnn(-c3ccc(Cl)cc3)c2=O)o1`: the result in test [1], in [2], in [3], in test [7], in test [10] and in [12] was inactive. In addition, the inhibition at 100 µg/mL in [4], in test [5], in [6], in [8], in [9] and in [11] was 0% throughout. Further, the inhibition at 100 µg/mL in [15], in [16], in test [17], in test [18], in [19] and in [20] was 0% each time. For the same molecule, the values for the Activity in test [13] and in test [14] were 2.9% and 3.3%, respectively.
Regarding `O=c1n(Cc2ccccc2F)nnn1-c1ccc(Cl)cc1`, the result in test [1], in [2], in test [3], in test [7], in test [10] and in test [12] was inactive. Also, the inhibition at 100 µg/mL in [4], in test [5], in [6], in test [8], in test [9] and in test [11] was 0% in each case. Also, the inhibition at 100 µg/mL in [15], in test [16], in [17], in test [18], in [19] and in test [20] was 0% each time. The Activity in test [13] turned out to be 10%; in test [14], 5%.
As for `O=c1c(Cn2nnn(-c3ccc(Cl)cc3)c2=O)coc2ccccc12`, the result in [1], in test [2], in test [3], in test [7], in test [10] and in test [12] was inactive. Besides, the inhibition at 100 µg/mL came out at 0% in test [4]; 30% in test [5]; 0% in test [6]; 0% in test [8]; 0% in test [9]; 0% in test [11]. In addition, the inhibition at 100 µg/mL in test [15], in test [16], in [17], in test [18], in test [19] and in [20] was 0% throughout. In addition, the Activity in [13] came out at 100%; in test [14], 1.7%.
As to `Cc1ccc(Cn2nnn(-c3ccc(Cl)cc3)c2=O)cc1`, the outcome in [1], in test [2], in [3], in [7], in [10] and in test [12] was inactive. In addition, the inhibition at 100 µg/mL in test [4], in test [5], in [6], in [8], in test [9] and in test [11] was 0% throughout. The inhibition at 100 µg/mL in [15], in test [16], in test [17], in test [18], in test [19] and in test [20] was 0% throughout. In addition, the Activity in test [13] was 0%; in [14] it was 3.3%.
